Calls of active or inactive are those of the source. No cut-off for these calls is given here.
Legend:
Androgen receptor = target: T1, Androgen receptor (Homo sapiens, UniProt P10275); assay: Inhibition of androgen receptor in human LNCaP cells assessed as inhibition of prostate-specific antigen secretion into media after 3 days; format: cell-based
T1 sequence (P10275 whole entry): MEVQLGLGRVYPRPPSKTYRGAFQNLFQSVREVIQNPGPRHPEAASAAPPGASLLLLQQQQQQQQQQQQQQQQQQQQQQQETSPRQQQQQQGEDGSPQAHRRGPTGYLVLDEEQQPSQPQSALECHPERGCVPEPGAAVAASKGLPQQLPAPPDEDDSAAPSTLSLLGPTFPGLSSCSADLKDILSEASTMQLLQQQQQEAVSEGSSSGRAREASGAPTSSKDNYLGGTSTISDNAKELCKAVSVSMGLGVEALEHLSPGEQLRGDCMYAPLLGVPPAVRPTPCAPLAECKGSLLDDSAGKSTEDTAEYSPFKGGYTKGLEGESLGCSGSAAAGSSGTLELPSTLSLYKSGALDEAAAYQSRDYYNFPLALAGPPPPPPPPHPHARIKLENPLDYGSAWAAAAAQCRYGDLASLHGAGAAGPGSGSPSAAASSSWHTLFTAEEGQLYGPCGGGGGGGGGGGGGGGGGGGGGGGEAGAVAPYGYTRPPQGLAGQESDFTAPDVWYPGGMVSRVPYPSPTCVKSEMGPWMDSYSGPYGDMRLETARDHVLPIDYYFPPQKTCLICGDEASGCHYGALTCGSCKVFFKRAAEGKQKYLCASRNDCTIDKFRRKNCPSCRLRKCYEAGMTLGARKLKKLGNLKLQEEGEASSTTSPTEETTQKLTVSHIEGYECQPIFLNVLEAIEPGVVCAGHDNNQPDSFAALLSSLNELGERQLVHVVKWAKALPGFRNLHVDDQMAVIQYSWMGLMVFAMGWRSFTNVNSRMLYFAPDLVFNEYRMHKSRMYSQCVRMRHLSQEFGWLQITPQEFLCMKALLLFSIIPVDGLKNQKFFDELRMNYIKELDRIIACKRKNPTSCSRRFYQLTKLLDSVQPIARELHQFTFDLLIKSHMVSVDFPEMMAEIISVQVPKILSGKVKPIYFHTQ

[1] = target: T2, Androgen receptor (Homo sapiens) (UniProt P10275); assay: Displacement of androgen from androgen receptor (unknown origin) by Polarscreen competitor green assay
T2 sequence (whole entry): T1 sequence (P10275 whole entry)

[2] = target: T3, Progesterone receptor (Homo sapiens) (UniProt P06401); assay: Inhibition of progesterone receptor (unknown origin) transcriptional activity at […]
T3 sequence (whole entry): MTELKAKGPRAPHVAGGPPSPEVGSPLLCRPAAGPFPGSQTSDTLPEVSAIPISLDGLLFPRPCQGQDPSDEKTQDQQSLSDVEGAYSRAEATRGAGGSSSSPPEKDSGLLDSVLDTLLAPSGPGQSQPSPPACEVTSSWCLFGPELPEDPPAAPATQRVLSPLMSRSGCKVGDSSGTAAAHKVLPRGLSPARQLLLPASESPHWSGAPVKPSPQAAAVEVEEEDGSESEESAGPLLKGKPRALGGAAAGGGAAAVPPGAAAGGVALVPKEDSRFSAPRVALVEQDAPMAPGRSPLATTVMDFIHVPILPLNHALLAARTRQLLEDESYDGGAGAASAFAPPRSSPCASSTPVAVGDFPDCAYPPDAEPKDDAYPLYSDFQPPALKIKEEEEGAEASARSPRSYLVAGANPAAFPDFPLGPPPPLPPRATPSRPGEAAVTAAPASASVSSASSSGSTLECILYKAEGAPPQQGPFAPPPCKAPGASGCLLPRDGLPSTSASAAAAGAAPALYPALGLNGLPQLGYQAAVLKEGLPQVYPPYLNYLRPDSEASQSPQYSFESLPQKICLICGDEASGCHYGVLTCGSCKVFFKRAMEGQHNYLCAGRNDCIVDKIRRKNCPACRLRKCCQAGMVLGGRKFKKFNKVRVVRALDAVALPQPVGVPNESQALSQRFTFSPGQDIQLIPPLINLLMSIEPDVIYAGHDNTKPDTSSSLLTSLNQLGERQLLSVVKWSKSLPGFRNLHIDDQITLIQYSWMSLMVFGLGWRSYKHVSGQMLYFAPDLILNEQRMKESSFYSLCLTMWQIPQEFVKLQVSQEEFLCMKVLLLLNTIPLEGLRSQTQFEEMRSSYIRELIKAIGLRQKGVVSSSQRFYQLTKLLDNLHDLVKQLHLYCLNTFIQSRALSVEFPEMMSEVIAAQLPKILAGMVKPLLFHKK
Method in brief: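 PC3 cells were starved 5 days in RPMI 1640 with 5% charcoal-stripped serum. They were cotransfected with GR or PR plasmid plus 50 ng ARR3tk-luciferase, and 48 h later treated with compound for 24 h. Stimulation was 1 nM dexamethasone (GR) or progesterone (PR). Luciferase luminescence was read from cell lysates.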

LNCaP = assay: Growth inhibition of AR-dependent human LNCAP cells after 3 days by MTS assay; format: functional, cell-based
Method in brief: (§1)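 LNCaP and MR49F cells were seeded at 3000 cells/well in RPMI 1640 with 5% charcoal-stripped serum. They were treated with 0.1 nM R1881 plus compound (0−25 μM) for 4 days; the figure legend gives 3 days. Readout was MTS tetrazolium absorbance. Growth was normalized as (sample − vehicle)/(0.1 nM R1881 − vehicle) × 100.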

MR49F = assay: Growth inhibition of enzalutamide-resistant human MR49F cells after 3 days by MTS assay; format: functional, cell-based; method in brief: as §1
[3] = Growth inhibition of AR-negative human PC3 cells after 3 days by MTS assay; format: cell-based; details: pc-3, 72 h
[4] = Stability of the compound in RPMI plus 5% charcoal stripped serum media after 1 hr by MS analysis; format: physicochemical

SMILES	IC50 (Androgen receptor) [µM]	Activity [1]	inhibition [2]	growth inhibition (GI) (LNCaP)	growth inhibition (GI) (MR49F)	Activity [3]	inhibition [1]	Stability [4]
c1ccc(-c2csc(N3CCOCC3)n2)cc1	0.28	inactive	inactive					
Brc1ncn(-c2csc(N3CCOCC3)n2)c1Br	0.17		inactive	Dose-dependent effect	Active	Non-toxic	inactive	Stable

Reference: ChEMBL document CHEMBL3352043, “Discovery of small-molecule inhibitors selectively targeting the DNA-binding domain of the human androgen receptor” (J Med Chem, 2014)
